This note sets out measurements from the array DNA melting data of Ke et al. (doi:10.1101/2024.01.08.574731).

Data set [1] can be described thus: melting temperature; fluorescence melt of hairpins on a sequencing array, two-state fit, raised by 9.35 °C to match UV melts. To be noted: sodium 0.088 M. The procedure, abridged: (§1)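 Cy3 signals were normalised both to pre-quench Cy3 and to control constructs. They came from library hairpins carrying annealed Cy3 and quencher oligos on a sequenced MiSeq flow cell, imaged in 50 mM Na-HEPES pH 8.0, 25 mM NaCl, in 2.5 °C steps up to 60 °C. Bootstrapped two-state fits gave melting temperature and folding enthalpy, and four replicates were combined by inverse variance. Fitted temperatures were then raised by 9.35 °C to match UV melts.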

A short description of data set [2]: folding enthalpy; higher = less favourable; fluorescence melt of hairpins on a sequencing array, two-state fit. Particulars: sodium 0.088 M. The procedure, abridged: as §1

Regarding GATCGTTTTCACGATC ((((((....)))))), the Tm in data set [1] was 55.4 °C. Also, in data set [2], the folding enthalpy is -45.2 kcal/mol.
On the same counts, the results for GATCTAAAACTAGATC ((((((....)))))) are 31.1 °C and -21.1 kcal/mol.
On to GATCTAAAGTTAGATC ((((((....)))))), for which, in data set [1], the Tm was 36.7 °C. Also, the folding enthalpy in data set [2] was -26.1 kcal/mol.
With GATCTAAATCTAGATC ((((((....)))))), in data set [1], the Tm is 35.4 °C. In addition, the folding enthalpy in data set [2] was -25.2 kcal/mol.
With GATCTAAATGTAGATC ((((((....)))))), in data set [1], the Tm was 36.7 °C. For the same sequence, in data set [2], the folding enthalpy is -26.8 kcal/mol.
Regarding GATCTAACACTAGATC ((((((....)))))), the Tm in data set [1] stood at 36.9 °C. Besides, the folding enthalpy in data set [2] is -24.6 kcal/mol.
In the same order, the values of GATCTAACGATAGATC ((((((....)))))) are 34.1 °C and -29.4 kcal/mol.
Take GATCTAACGTTAGATC ((((((....)))))): the Tm in data set [1] was found to be 48.3 °C. In addition, the folding enthalpy in data set [2] is -47 kcal/mol.
In the same order, the values of GATCTAACTTTAGATC ((((((....)))))) are 43.2 °C and -29.9 kcal/mol.
As for GATCTAAGCATAGATC ((((((....)))))), in data set [1], the Tm stood at 40.3 °C. Further, the folding enthalpy in data set [2] was -32.2 kcal/mol.
For the sequence GATCTAAGCTAGATC ((((((...)))))), the Tm in data set [1] was found to be 39.5 °C. Further, in data set [2], the folding enthalpy was -21.5 kcal/mol.
GATCTAAGCTTAGATC ((((((....)))))): the Tm in data set [1] worked out at 47.5 °C. Besides, the folding enthalpy in data set [2] was -53.5 kcal/mol.
In the same order, the values of GATCTAAGGCTAGATC ((((((....)))))) are 38.8 °C and -25.3 kcal/mol.
For the sequence GATCTAAGTTAGATC ((((((...)))))), the Tm in data set [1] came out at 37.3 °C. Also, in data set [2], the folding enthalpy is -29.9 kcal/mol.
Turning to GATCTAATACTAGATC ((((((....)))))), in data set [1], the Tm was 37.4 °C. The folding enthalpy in data set [2] was -30.1 kcal/mol.
On the same counts, the results for GATCTAATCATAGATC ((((((....)))))) are 38.6 °C and -34.8 kcal/mol.
In the same order, the values of GATCTAATTATAGATC ((((((....)))))) are 37.9 °C and -29 kcal/mol.
In the same order, the values of GATCTACACATAGATC ((((((....)))))) are 43.2 °C and -44.3 kcal/mol.
Regarding GATCTACCAGTAGATC ((((((....)))))), the Tm in data set [1] was found to be 48.9 °C. Moreover, the folding enthalpy in data set [2] is -32.6 kcal/mol.
On the same counts, the results for GATCTACCGATAGATC ((((((....)))))) are 37.8 °C and -35.5 kcal/mol.
In the case of GATCTACGGGTAGATC ((((((....)))))), the Tm in data set [1] was 51.1 °C. For the same sequence, the folding enthalpy in data set [2] was -42.6 kcal/mol.
As to GATCTACGTGTAGATC ((((((....)))))), in data set [1], the Tm was 55.2 °C. In addition, the folding enthalpy in data set [2] was -48.5 kcal/mol.
Turning to GATCTACTGTAGATC ((((((...)))))), the Tm in data set [1] was 41.1 °C. For the same sequence, the folding enthalpy in data set [2] is -36.8 kcal/mol.
For the sequence GATCTACTTCTAGATC ((((((....)))))), in data set [1], the Tm stood at 38.7 °C. Further, the folding enthalpy in data set [2] was -33.5 kcal/mol.
In the same order, the values of GATCTAGAACTAGATC ((((((....)))))) are 44.9 °C and -34.2 kcal/mol.
Take GATCTAGAATTAGATC ((((((....)))))): the Tm in data set [1] turned out to be 45.2 °C. In addition, in data set [2], the folding enthalpy is -35 kcal/mol.
Regarding GATCTAGACGTAGATC ((((((....)))))), the Tm in data set [1] worked out at 44.8 °C. Moreover, the folding enthalpy in data set [2] is -38.9 kcal/mol.
On the same counts, the results for GATCTAGAGTAGATC ((((((...)))))) are 34.8 °C and -28.1 kcal/mol.
Take GATCTAGAGTTAGATC ((((((....)))))): the Tm in data set [1] worked out at 37.7 °C. Moreover, the folding enthalpy in data set [2] was -24 kcal/mol.
With GATCTAGCACTAGATC ((((((....)))))), the Tm in data set [1] is 47.1 °C. Moreover, in data set [2], the folding enthalpy was -43.9 kcal/mol.
On the same counts, the results for GATCTAGCAGTAGATC ((((((....)))))) are 43.2 °C and -31.2 kcal/mol.
